Compound activity from PubChem BioAssay.
SENP7 inh – inhibitors of human SENP7 protease | Q9BQF6 | recombinant SENP7, Z-RLRGG-aminoluciferin luminescence, 40 min | inhibition, % at 5 µM | hit rate 1.5% among 330,000 | AID 434973;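 active = inhibition above about 50% at the single test dose, limit read from the data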;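 also: plate controls were DMSO with enzyme for no effect and no enzyme buffer wells for full effect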
SENP6 block – SENP6 protease inhibition; Q9GZR1; Recombinant SENP6 catalytic domain, aminoluciferin luminescence; inhibition, % at 10 µM; hit rate 1.8% among 330,000; AID 2599;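 active = inhibition above about 50% at the single tested dose, limit read from the data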;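 also: plate controls were DMSO wells with enzyme for no effect and DMSO wells lacking enzyme for full effect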
Platelet DG rel – modulates dense granule release in human platelets | human platelet-rich plasma, SFLLRN dense granule ATP release, luminescence | hit rate 0.22% among 300,000 | AID 1663 | inhibition, %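 (compounds screened at 7.5 µM in platelet-rich plasma)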;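 active = mean replicate score, as percent of positive control, at or above 50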
SENP8 block-1 – inhibitors of human SENP8 protease; AID 2540; purified SENP8, Z-RLRGG-aminoluciferin cleavage, luminescence; Q96LD8; inhibition, % at 10 µM; hit rate 1.2% among 330,000; in the data active = inhibition above about 50%
SENP1 FRET inh – SENP1 (human) catalytic domain inhibition; inhibition, % at 10 µM; Q9P0U3; hit rate 0.21% among 360,000; recombinant SENP1 catalytic domain, CyPet-SUMO1-YPet FRET cleavage;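 active = inhibition at least 30% at 10 µM, raw YFP signal under a set limit, fluorescence ratio 0.5 to 1.5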;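 also: 0% = enzyme with DMSO and 100% = no enzyme wells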
Target sequence (Q9P0U3 419-644 limits assumed): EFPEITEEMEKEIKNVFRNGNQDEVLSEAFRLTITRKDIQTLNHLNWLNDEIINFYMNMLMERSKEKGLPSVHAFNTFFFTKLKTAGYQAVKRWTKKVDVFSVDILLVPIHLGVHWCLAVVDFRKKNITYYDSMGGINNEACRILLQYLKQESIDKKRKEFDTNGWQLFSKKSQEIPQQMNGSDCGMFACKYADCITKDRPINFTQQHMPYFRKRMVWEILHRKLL
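Compound: 10 µM single point, 0.5% DMSO; Test system: hSENP1 catalytic domain, recombinant; Timing: 50 min reaction at room temperature; Technique: FRET, CFP and YFP emission; Control set: no-enzyme wells low, DMSO-plus-enzyme wells high control.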
SENP8 block-2 – SENP8 (human) protease inhibition; Q96LD8; hit rate 0.64% among 360,000; inhibition, % at 20 µM; AID 602440; recombinant SENP8, Nedd8 substrate fluorescence; in the data active = inhibition mostly above about 40%, no sharp cut-off; inactive = mostly below about 27%
SENP8 confirm – human SENP8 inhibition, confirmed | inhibition, % at 12.5 µM | hit rate 40% among 6,200 | shares compounds with SENP7 inh | Recombinant SENP8, Z-RLRGG-aminoluciferin luminescence, 60 min;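 active = mean inhibition across replicates above about 50%, limit read from the data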
SENP6 confirm – confirmation of human SENP6 protease inhibitors; shares compounds with SENP7 inh; recombinant SENP6, Z-RLRGG-aminoluciferin luminescence; inhibition, % at 12.5 µM; hit rate 58% among 6,200; AID 488915
SENP7 confirm – human SENP7 inhibition, confirmed. inhibition, % at 12.5 µM. hit rate 69% among 6,200. recombinant SENP7, Z-RLRGG-aminoluciferin luminescence, 40 min. shares compounds with SENP7 inh
Casp3 SENP sel – inhibits human caspase-3 in SENP selectivity test; shares compounds with SENP7 inh; AID 488918; hit rate 60% among 6,200; purified caspase-3, Z-DEVD-aminoluciferin luminescence, 60 min; inhibition, % at 12.5 µM;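 active = mean inhibition above about 50%, limit read from the data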;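 also: plate controls were enzyme with DMSO for no effect and wells without caspase-3 for full effect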
Target sequence (P42574 28-227 limits assumed): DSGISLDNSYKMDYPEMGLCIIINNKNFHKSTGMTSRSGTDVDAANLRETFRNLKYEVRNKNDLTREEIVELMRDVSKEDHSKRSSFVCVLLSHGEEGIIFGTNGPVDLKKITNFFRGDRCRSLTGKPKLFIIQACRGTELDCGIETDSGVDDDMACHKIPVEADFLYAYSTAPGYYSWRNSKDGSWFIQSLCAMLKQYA
Luc interf – interferes with luciferase luminescence in SENP counter-screen; shares compounds with SENP7 inh; Pre-incubated SENP8/Z-RLRGG-aminoluciferin, luciferase luminescence interference; inhibition, % at 12.5 µM; hit rate 39% among 6,200;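 active = mean inhibition above about 50% when retested at one dose, limit read from the data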;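 also: plate controls were DMSO wells with completed reaction for no effect and substrate without enzyme for full effect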
The depositor's hits bear a star. An excerpt weighted towards active compounds, which were near 2.6% of everything screened.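 The calls were made as follows, unless noted: active = mean inhibition above about 50% in the one-dose retest (limit read from the data); inactive = the rest.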

Screening CN1CCCC1CN1CCCC1 (centres undefined) returned SENP1 FRET inh 1 and SENP8 block-2 5.
Screening CNC(=O)c1ccc(-c2sc3nc(N4CCOCC4)c4c(c3c2N)CCCC4)o1 returned SENP7 inh 35, SENP6 block 55*, Platelet DG rel 3, SENP8 block-1 5, SENP1 FRET inh -22, SENP8 block-2 -251, SENP8 confirm 2, SENP6 confirm 8, SENP7 confirm 5, Casp3 SENP sel 4 and Luc interf -1.
For Cc1ccc(C(=O)O/N=C(\N)Cc2ccc([N+](=O)[O-])cc2)c(Cl)c1 the results were SENP7 inh 7, SENP6 block -7, Platelet DG rel -5, SENP8 block-1 2, SENP1 FRET inh 1 and SENP8 block-2 21.
CCn1c(/N=C/c2c[nH]c3ccccc23)nc2ccccc21 was read as SENP7 inh 44, SENP6 block 72*, Platelet DG rel 10, SENP8 block-1 53*, SENP1 FRET inh -4, SENP8 block-2 13, SENP8 confirm 69*, SENP6 confirm 71*, SENP7 confirm 92*, Casp3 SENP sel 34 and Luc interf 79*.
For C/C=C/c1ccc(OCCOCCNCc2ccccc2)c(OC)c1 the results were SENP7 inh 7, SENP6 block 13, Platelet DG rel 0, SENP8 block-1 -2, SENP1 FRET inh 0 and SENP8 block-2 6.
For C[C@H]1COc2cc(N3CC[C@H](O)C3)ccc2S(=O)(=O)N1 the results were SENP1 FRET inh 2 and SENP8 block-2 19.
`Cc1ccc(CNc2ncccc2-c2nc3cc(Cl)ccc3o2)cc1` gave SENP7 inh 15, SENP6 block 10, Platelet DG rel 3, SENP8 block-1 -2, SENP1 FRET inh -31 and SENP8 block-2 -260.
O=C(NC1CCCCC1)c1n[nH]c2c1CCCCC2 was read as SENP7 inh 90*, SENP6 block 89*, SENP8 block-1 84*, SENP1 FRET inh 2, SENP8 block-2 12, SENP8 confirm 86*, SENP6 confirm 86*, SENP7 confirm 97*, Casp3 SENP sel 94* and Luc interf 73*.
For COc1cc(/C=C2/C(=O)N(c3ccc(C(=O)O)cc3)N=C2C)cc(OC)c1O the results were SENP7 inh 47, SENP6 block 31, Platelet DG rel 7, SENP8 block-1 8, SENP1 FRET inh 3 and SENP8 block-2 24.
`CCCCSC(=O)Nc1ccccc1` gave SENP7 inh 71*, SENP6 block 80*, Platelet DG rel 5, SENP8 block-1 52*, SENP1 FRET inh 1, SENP8 block-2 25, SENP8 confirm 48, SENP6 confirm 73*, SENP7 confirm 90*, Casp3 SENP sel 65* and Luc interf 55*.
`CCC1(c2ccc(F)cc2)NC(=O)N(CC(=O)Nc2ccc(-c3nc4ccc(C)cc4s3)cc2)C1=O` (centres undefined) gave SENP7 inh -1, SENP6 block 58*, Platelet DG rel 24, SENP8 block-1 -12, SENP1 FRET inh -74, SENP8 block-2 -266, SENP8 confirm 3, SENP6 confirm -3, SENP7 confirm 14, Casp3 SENP sel 18 and Luc interf 17.
